Published values of several laboratories.
Compare with care: the assays were run in different laboratories.
Target: Ephrin type-A receptor 1 (EPHA1, Homo sapiens, UniProt P21709)
Residues used in one study (P21709 26-976): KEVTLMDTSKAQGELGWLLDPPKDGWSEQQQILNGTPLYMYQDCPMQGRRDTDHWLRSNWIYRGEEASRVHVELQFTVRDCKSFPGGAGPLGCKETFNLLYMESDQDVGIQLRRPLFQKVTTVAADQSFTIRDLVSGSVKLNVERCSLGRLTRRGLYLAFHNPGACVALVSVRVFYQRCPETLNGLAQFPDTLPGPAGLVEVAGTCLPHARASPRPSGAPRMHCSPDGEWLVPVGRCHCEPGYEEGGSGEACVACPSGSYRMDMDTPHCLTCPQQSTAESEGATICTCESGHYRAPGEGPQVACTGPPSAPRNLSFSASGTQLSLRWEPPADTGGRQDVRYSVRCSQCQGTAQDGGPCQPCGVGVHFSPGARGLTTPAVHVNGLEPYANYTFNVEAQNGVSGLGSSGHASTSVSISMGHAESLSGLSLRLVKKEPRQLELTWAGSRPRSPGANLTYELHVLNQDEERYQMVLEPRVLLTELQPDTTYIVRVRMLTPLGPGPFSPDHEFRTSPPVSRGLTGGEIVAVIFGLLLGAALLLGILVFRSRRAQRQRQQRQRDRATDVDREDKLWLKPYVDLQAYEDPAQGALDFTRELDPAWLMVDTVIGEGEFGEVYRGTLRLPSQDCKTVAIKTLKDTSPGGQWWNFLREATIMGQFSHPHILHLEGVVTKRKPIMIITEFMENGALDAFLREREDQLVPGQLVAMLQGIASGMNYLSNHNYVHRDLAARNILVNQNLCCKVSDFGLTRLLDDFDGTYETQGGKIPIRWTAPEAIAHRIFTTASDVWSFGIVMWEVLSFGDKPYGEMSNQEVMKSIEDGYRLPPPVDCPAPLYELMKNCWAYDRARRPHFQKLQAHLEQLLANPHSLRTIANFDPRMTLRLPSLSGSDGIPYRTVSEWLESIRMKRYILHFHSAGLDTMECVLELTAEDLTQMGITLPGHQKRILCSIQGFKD

CN(CCCC(F)(F)F)c1nccc(-c2cnn3ncccc23)n1
remaining binding (binding; 1 µM): 76%

COc1cnc(Nc2cccc(S(N)(=O)=O)c2)nc1N1CCN(c2ccccc2)CC1
remaining binding (binding, competition with immobilised ligand; 1 µM): 100%

CCS(=O)(=O)c1cc2cc(C[C@@](O)(CC(C)(C)c3ccc(F)cc3C(N)=O)C(F)(F)F)[nH]c2cn1
remaining binding (cell-free assay, competition with immobilised ligand; 1 µM): 99%

O=C(NCCCN1CCOCC1)c1ccc(Nc2nccc(-c3cc4ccccc4s3)n2)cc1
remaining binding (binding, competition with immobilised ligand; 1 µM): 44%

CC(=O)N1CCC(c2ccc(C(=O)NC3=NCCN3)cc2C(F)(F)F)CC1
remaining binding (cell-free assay, competition with immobilised ligand; 1 µM): 88%

C[C@@H]1CCN(c2nccc(-c3cnn4ncccc34)n2)C1
remaining binding (binding; 1 µM): 100%

C=CC(=O)N1CCC(C(=O)NCC(=O)N2CCN(c3nc(-c4cnc(N)nc4C(F)F)nc(N4CCOCC4)n3)CC2)CC1
remaining binding (binding, competition with immobilised ligand; 1 µM): 100%

C[C@@H](c1ccc(-n2cnc3c(N)ncnc32)cc1)N1CCc2nn(C)c(Cc3ccccc3)c2C1=O
remaining binding (binding, competition with immobilised ligand; 0.1 µM): 87%

CN(C)c1nccc(-c2cnn3ncccc23)n1
remaining binding (binding; 1 µM): 46%

O=C(c1ccc(Nc2ncc(Cl)c(-c3ccc(Cl)s3)n2)cc1)N1CCC(N2CCCC2)CC1
remaining binding (binding, competition with immobilised ligand; 1 µM): 32%

CC(=O)N1CCC(c2ccc(C(=O)NC(=N)N)cc2C(F)(F)F)CC1
remaining binding (cell-free assay, competition with immobilised ligand; 1 µM): 100%

O=C(NCC1CCOCC1)c1n[nH]cc1NC(=O)c1c(F)cccc1F
remaining binding (binding, competition with immobilised ligand; 1 µM): 100%

CNC(=O)[C@@H]1CC[C@@H](n2c(-c3ccc4cnccc4c3)nc3ccc(C(=O)NCc4cccc(C(N)=O)c4)cc32)C1
remaining binding (binding, competition with immobilised ligand; 1 µM): 100%

N[C@H]1CCN(c2nccc(-c3cnn4ncccc34)n2)C1
remaining binding (binding; 1 µM): 100%

CC(=O)C1=C(C)N(c2cccc(C(F)(F)F)c2)C(=O)N[C@@H]1c1ccc(C#N)nc1
remaining binding (cell-free assay, competition with immobilised ligand; 1 µM): 100%

Cc1cnc(Nc2ccc(C(=O)N3CCC(N4CCCC4)CC3)cc2)nc1-c1cc2ccccc2s1
remaining binding (binding, competition with immobilised ligand; 1 µM): 3.9%

CNCc1ccccc1-c1csc([C@@H](C)Nc2nc(C)nc3cc(OC)c(OC)cc23)c1
remaining binding (cell-free assay, competition with immobilised ligand; 1 µM): 79%

CC1CCCN1c1nccc(-c2cnn3ncccc23)n1 (centres unmarked)
remaining binding (binding; 1 µM): 96%

CNC(=O)Nc1ccc2c(c1)CC[C@@]21OC(=O)N(CC(=O)N(Cc2ccc(F)cc2)[C@@H](C)C(F)(F)F)C1=O
remaining binding (cell-free assay, competition with immobilised ligand; 1 µM): 88%

COc1ccnn2ncc(-c3ccnc(N(C)C)n3)c12
remaining binding (binding; 1 µM): 100%
